# Assay results collected from several papers.
# Target: Serine/threonine-protein kinase STK11 (STK11, Homo sapiens, UniProt Q15831)
# One construct used (Q15831 1-433): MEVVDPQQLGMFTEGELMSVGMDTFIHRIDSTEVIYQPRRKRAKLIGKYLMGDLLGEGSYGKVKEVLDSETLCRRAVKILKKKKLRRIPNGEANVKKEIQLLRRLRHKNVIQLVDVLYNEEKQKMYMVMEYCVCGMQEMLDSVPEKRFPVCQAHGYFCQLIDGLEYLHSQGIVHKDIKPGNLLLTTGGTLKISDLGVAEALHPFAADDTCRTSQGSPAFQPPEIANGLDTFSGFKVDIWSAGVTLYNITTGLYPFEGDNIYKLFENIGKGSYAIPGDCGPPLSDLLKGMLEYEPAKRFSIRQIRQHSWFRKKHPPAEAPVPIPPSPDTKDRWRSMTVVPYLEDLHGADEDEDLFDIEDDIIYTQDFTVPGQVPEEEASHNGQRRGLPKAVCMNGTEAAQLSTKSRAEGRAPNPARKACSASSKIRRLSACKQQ
observed,method,concentration,remaining binding [%],SMILES
binding,competition with immobilised ligand,1 µM,3.9,O=C(NCCCN1CCOCC1)c1ccc(Nc2nccc(-c3cc4ccccc4s3)n2)cc1
cell-free assay,competition with immobilised ligand,1 µM,59,CO[C@H]1CC[C@H](CNc2ccc(S(=O)(=O)NC(=O)c3ccc(N4CCN(CC5=C(c6ccc(Cl)cc6)CC(C)(C)CC5)CC4)cc3Oc3cnc4[nH]ccc4c3)cc2[N+](=O)[O-])CC1
binding,competition with immobilised ligand,0.1 µM,100,C[C@@H](c1ccc(-n2cnc3c(N)ncnc32)cc1)N1CCc2nn(C)c(Cc3ccccc3)c2C1=O
binding,competition with immobilised ligand,1 µM,0,O=C(NCCCN1CCOCC1)c1ccc(Nc2ncc(Cl)c(-c3ccc(Cl)s3)n2)cc1
cell-free assay,competition with immobilised ligand,5 µM,72,FC(F)(F)Oc1cccc(-c2cnc3ccc(-c4ccncc4)nn23)c1
cell-free assay,competition with immobilised ligand,1 µM,100,CCc1ccccc1C(=O)Nc1n[nH]c2c(C)c(F)c(C3C(C#N)=C(C)N(C)C(C)=C3C#N)cc12
binding,competition with immobilised ligand,1 µM,4.3,O=C(c1ccc(Nc2nccc(-c3cc4ccccc4s3)n2)cc1)N1CCC(N2CCCC2)CC1
binding,,1 µM,80,C[C@H]1CCN(c2nccc(-c3cnn4ncccc34)n2)C1
cell-free assay,competition with immobilised ligand,0.1 µM,100,CS(=O)(=O)N1CCCC(NC(=O)[C@H](CCC2CCCCC2)NC(=O)c2ccc(CNc3ncnc4c3nnn4-c3ccccc3)cc2)C1 (stereo partly drawn)
binding,,1 µM,99,Cc1cnn2ncc(-c3ccnc(N(C)C)n3)c2c1
cell-free assay,competition with immobilised ligand,1 µM,94,O=C(O)[C@@H]1[C@@H](Cn2nnc3ccccc3c2=O)CC[C@H]1C(=O)c1ccc(OCCC2CCOCC2)cc1
binding,competition with immobilised ligand,1 µM,100,C=CC(=O)N1CCC(C(=O)NCC(=O)N2CCN(c3nc(-c4cnc(N)nc4C(F)F)nc(N4CCOCC4)n3)CC2)CC1
binding,competition with immobilised ligand,1 µM,100,Nc1ncc2c(n1)-c1c([nH]c3ccc(C#CC4CC4)cc13)CCCC2
binding,competition with immobilised ligand,1 µM,100,O=C(NCC1CCOCC1)c1n[nH]cc1NC(=O)c1c(F)cccc1F
cell-free assay,competition with immobilised ligand,0.1 µM,100,Nc1c(C(=O)NCc2ccc(C(=O)NCCCC3CCCCC3)cc2)cnn1-c1ccccc1
binding,,1 µM,100,F[C@@H]1CCN(c2nccc(-c3cnn4ncccc34)n2)C1
cell-free assay,competition with immobilised ligand,1 µM,100,Cc1nc(C2CCN(C(=O)c3ccc(OC(F)(F)F)cc3N)CC2)c2ncc(N3CCN(C)CC3)cc2n1
binding,,1 µM,65,N[C@H]1CCN(c2nccc(-c3cnn4ncccc34)n2)C1
binding,competition with immobilised ligand,10 µM,87,N#Cc1ccccc1CSc1nnc2c(n1)[nH]c1ccccc12
cell-free assay,competition with immobilised ligand,1 µM,72.8,CC(=O)C1=C(C)N(c2cccc(C(F)(F)F)c2)C(=O)N[C@@H]1c1ccc(C#N)nc1
binding,,1 µM,100,CC1CCCN1c1nccc(-c2cnn3ncccc23)n1 (stereo not drawn)
binding,competition with immobilised ligand,1 µM,93,CNC(=O)[C@@H]1CC[C@@H](n2c(-c3ccc4cnccc4c3)nc3ccc(C(=O)NCc4cccc(C(N)=O)c4)cc32)C1
binding,,1 µM,84,c1cnn2ncc(-c3ccnc(N4CCC45COC5)n3)c2c1
binding,competition with immobilised ligand,50 nM,72,C[C@@H]1CN(c2ccc3ncc(-c4ccc5[nH]nc(C6CC6)c5c4)n3n2)C[C@H](C)O1
